Screens deposited in PubChem BioAssay by Broad Institute.
Only some compounds are listed: those with a hit (about 2.1% of all), similar ones and a draw of the others.
FGF22 binding: binders of recombinant human FGF22 by thermal shift | Q9HCT0 | SYPRO orange fluorescence; percent of sucrose octasulfate shift, DMSO zero | activity (Tm shift, normalised), % at 9.99 µM | 340,000 tested, 1.5% active | AID 651658;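 active means mean Tm shift, scaled 0 neutral to 100 positive control, at about 1.3% or above, every replicate too, limit read from the data; inconclusive means no clear call, values can overlap the other calls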
Target sequence (Q9HCT0 whole entry, looked up): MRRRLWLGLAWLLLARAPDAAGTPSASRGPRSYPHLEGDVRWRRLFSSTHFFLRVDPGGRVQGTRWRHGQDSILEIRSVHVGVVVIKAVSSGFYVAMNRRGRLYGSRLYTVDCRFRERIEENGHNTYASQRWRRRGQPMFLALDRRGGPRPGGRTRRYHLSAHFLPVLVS
PDI inh: inhibitors of human protein disulfide isomerase. AID 588391. 350,000 tested, 0.052% active. PDI insulin aggregation turbidity, A650, 90 min. inhibition, % at 10 µM. P07237;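 active means mean inhibition across replicates of 30% or more, whatever share of single replicates reach that level; inconclusive means mean inhibition below 30% while every single replicate reaches 30%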
Target sequence (P07237 whole entry, looked up): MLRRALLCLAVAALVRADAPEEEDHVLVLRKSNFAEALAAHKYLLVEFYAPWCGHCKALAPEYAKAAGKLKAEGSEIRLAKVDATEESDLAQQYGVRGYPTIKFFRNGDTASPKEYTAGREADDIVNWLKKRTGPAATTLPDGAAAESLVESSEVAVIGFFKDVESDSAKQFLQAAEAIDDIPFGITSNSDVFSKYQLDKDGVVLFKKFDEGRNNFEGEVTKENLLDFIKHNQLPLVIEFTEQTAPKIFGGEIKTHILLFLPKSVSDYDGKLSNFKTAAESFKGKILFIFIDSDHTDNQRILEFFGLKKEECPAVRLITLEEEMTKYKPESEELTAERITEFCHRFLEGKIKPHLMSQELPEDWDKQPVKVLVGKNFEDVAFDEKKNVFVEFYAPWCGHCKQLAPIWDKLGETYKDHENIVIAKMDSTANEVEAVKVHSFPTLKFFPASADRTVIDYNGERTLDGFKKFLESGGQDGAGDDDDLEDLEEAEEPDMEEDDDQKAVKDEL
ERp5 inh: inhibitors of human ERp5; Q15084; ERp5 insulin aggregation, absorbance 650 nm, 90 min; inhibition, % at 9.99 µM; 350,000 tested, 0.05% active; AID 651711;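 active means mean replicate inhibition above about 25%, with every replicate also reaching it, limit read from the data, passing the limit was not always enough; inconclusive means only one of those two criteria met; inactive means neither criterion met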
MLL AF4-AF9 inh: MLL-AF4/AF9 protein interaction inhibition; AlphaScreen, biotin-AF4 peptide binding to FLAG-AF9; inhibition, % at 10 µM; P42568; 350,000 tested, 0.47% active; AID 651704;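 active means every replicate reaching a set inhibition limit, whatever the replicate mean, cut at about 25% in these data; inconclusive means mean inhibition reaches that limit but some replicates miss it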;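 further: 0% = plate neutral control median and 100% = total signal loss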
ARNT TACC3 PPI: ARNT/TACC3 interaction disruption; Q9Y6A5; AlphaScreen His-ARNT PAS-B/GST-TACC3 binding, luminescence; TACC3 fragment carries E629A point mutation; inhibition, % at 9.99 µM; 390,000 tested, 0.66% active;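 active means mean inhibition of replicates at least 50% and at least half of replicates each reaching 50%; inconclusive means half or more replicates reach 50% but mean below 50%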;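 further: 0% = complete ARNT plus TACC3 wells and 100% = ARNT alone without TACC3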
FN deposit inh: fibronectin deposition inhibition; AH1F fibroblasts, Alexa488-fibronectin deposition fluorescence, overnight; inhibition, % at 12.6 µM; 350,000 tested, 0.086% active; AID 743247;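 active means mean inhibition across replicates of 30% or more, regardless of how many single replicates reach that level; inconclusive means mean under 30% yet at least half of replicates reach 30%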;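 further: positive control wells lacked labelled fibronectin entirely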
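Test system: AH1F fibroblast monolayer depositing Alexa488-labelled fibronectin into matrix. Input: 10000 cells per well. Technique: fluorescence, ex 485 nm, em 525 nm. Buffer or medium: DMEM plus 2% serum, read in PBS. Timing: 1 h cell adhesion before compound, then overnight fibronectin incubation. Compound: single dose, pinned. Read-out basis: inhibition from reduced deposited-fibronectin fluorescence.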
The depositor's hits bear a star; ? = inconclusive; . = no result shown; + = active, no number.

SMILES | FGF22 binding | PDI inh | ERp5 inh | MLL AF4-AF9 inh | ARNT TACC3 PPI | FN deposit inh
COc1ccc(N2C(=O)C3CCCN3C2c2ccc(Cl)cc2)cc1 (stereo not given) | 0 | . | -4 | 2 | -13 | -29
Cc1nn(C)c(C)c1/C=C/C(=O)O | 43* | 0 | 3 | 0 | 3 | 22
CCN(CC)C(=O)C(=O)c1ccn(-c2c(C)csc2C(=O)OC)c1 | 43* | 18 | -10 | -1 | . | 3
COc1cccc(NC(=O)C2CCN(S(=O)(=O)c3ccc4c(c3)OCCO4)CC2)c1 | . | 2 | . | . | 1 | 1
COc1cccc(-c2ccc3c(c2)[C@@H]2[C@@H](CCN2C(=O)NC2CCCC2)[C@H](CO)N3C)c1 | -1 | . | -2 | 26* | 21 | -21
COc1cc(CNCCc2c[nH]c3ccccc23)cc(Cl)c1OCC(N)=O | 44* | 6 | 0 | 4 | 2 | -3
O=C(C[C@H]1C[C@H]2c3cc(NC(=O)Nc4ccc(C(F)(F)F)cc4)ccc3O[C@H]2[C@H](CO)O1)NCc1ccc(Cl)cc1 | 0 | . | 2 | -2 | 0 | .
Cc1ccc(-c2nnc3n2CCCCC3)cc1 | . | 17 | . | . | -4 | .
CCCCCOc1ccc(NC(=O)C(=O)NCCCn2ccnc2)cc1 | . | -5 | . | . | -7 | -4
COc1cccc(NC(=O)CSc2nc(C)cs2)c1 | . | 13 | . | . | -11 | .
C/C=C/c1ccc(OC(C)=O)c(OC)c1 | 0 | -5 | 4 | 1 | 20* | -4
Cc1ccc(S(=O)(=O)N(C)C[C@H]2Oc3ccc(NC(=O)CCN4CCOCC4)cc3CC(=O)N([C@@H](C)CO)C[C@@H]2C)cc1 | 0 | . | -3 | 3 | 2 | .
CC(C)C#Cc1ccc2c(c1)O[C@H](CN(C)Cc1ccncc1)[C@H](C)CN([C@@H](C)CO)S2(=O)=O | 0 | . | . | . | 3 | 12
O=C(c1ccc([N+](=O)[O-])cc1)N1CCc2ccccc21 | 0 | -3 | -1 | 47* | -6 | -2
Nc1ccc(CC(N)c2csc(Nc3cc(Oc4ccccc4)ncn3)n2)cc1 (stereo not given) | 0 | -2 | -6 | 25* | . | 3
CCNC(=O)[C@@H]1[C@@H](CO)[C@@H]2Cn3c(cccc3=O)[C@@H]2N1C(=O)C1CCCC1 | 0 | . | 1 | 1 | -10 | .
O=C(NCC(=O)N1CCN(c2ncccn2)CC1)c1ccc(F)cc1 | 0 | 4 | 2 | 7 | 2 | 0
CCN=C1SC(C(=O)Nc2cc(Cl)cc(Cl)c2)CC(=O)N1CC (stereo not given) | 0 | -3 | 3 | 1 | + | 5
CN(C)CCCN1c2ccccc2Sc2ccc3ccccc3c21 | 0 | -3 | 10 | 30* | 6 | -4
O=C1CCCCC1C(O)(C(=O)c1ccccc1)c1ccccc1 (stereo not given) | 43* | 0 | -2 | -3 | . | 2
CN1/C(=C\C=O)C(C)(C)c2ccccc21 | 0 | 1 | 5 | -2 | -3 | -1
CN(c1cccc(NC(=O)c2ccc(C(C)(C)C)cc2)c1)S(C)(=O)=O | 43* | -2 | 2 | 1 | -7 | 8
O=C(C[C@H]1C=C[C@@H](NC(=O)Nc2ccc(F)cc2)[C@H](CO)O1)NCCN1CCCC1 | 0 | . | 2 | 6 | -8 | 8
COc1ccc(-c2nc3cc(C)ccn3c2NCC2CCCO2)cc1OC (stereo not given) | . | 7 | . | . | . | 7
CC(C)(C)c1ccc(-c2nc3[nH]c(=O)cc(NC(=O)c4ccco4)n3n2)cc1 | 14* | 0 | -3 | -2 | -4 | -1
SMILES | FGF22 binding | PDI inh | ERp5 inh | MLL AF4-AF9 inh | ARNT TACC3 PPI | FN deposit inh
COc1ccc2c3c(n(C)c2c1)[C@H](CO)N(C(=O)C1CC1)CC31CN(Cc2ccccc2OC)C1 | . | . | -5 | 29* | . | 0
COc1ccc2c3c(n(C)c2c1)[C@@H](CO)N(C(=O)c1cccc(F)c1)CC31CCN(C(=O)c2cccc(F)c2)CC1 | 0 | . | -7 | -1 | . | .
C[C@@H]1CN([C@H](C)CO)C(=O)c2cccc(NS(=O)(=O)c3ccc(Cl)cc3)c2O[C@@H]1CN(C)Cc1ccc(C(F)(F)F)cc1 | 0 | . | 28* | 5 | -2 | 0
CCC(C)[C@H](NS(=O)(=O)c1ccc(F)cc1Br)C(=O)OC (stereo not given in full) | 43* | -3 | -4 | 0 | -3 | 4
COC(=O)CNC(=O)COC(=O)/C=C/c1cccs1 | 0 | -7 | -4 | 0 | -4 | -3
C[C@@H]1CCCCO[C@H](CN(C)C(=O)CCCN(C)C)[C@@H](C)CN([C@H](C)CO)C(=O)c2cc(NC(=O)CCCN(C)C)ccc2O1 | 0 | . | 2 | -3 | . | -21
C[C@@H]1CCCCO[C@H](CN(C)Cc2ccncc2)[C@H](C)CN([C@@H](C)CO)C(=O)c2cc(NC(=O)CCCN(C)C)ccc2O1 | 0 | . | 2 | -6 | 8 | .
Cc1ccc(S(=O)(=O)N(C)C)cc1NC(=O)CN1C(=O)NC2(CCCCCC2)C1=O | 0 | 8 | 1 | 3 | -6 | 10
CCSc1nnc([C@H](Cc2c[nH]c3ccccc23)NC(=O)OC(C)(C)C)o1 | . | 49* | . | . | 1 | 4
O=C(CN(c1ccccc1Cl)S(=O)(=O)c1ccccc1)N/N=C/c1ccccc1C(=O)O | 0 | -12 | -3 | 0 | -3 | -3
COc1cccc(Nc2nc(NCCO)nc(N3CCCC3)n2)c1 | 0 | -1 | 1 | -5 | + | -4
C[C@@H]1CN([C@@H](C)CO)C(=O)Cc2cc(NC(=O)CCN3CCOCC3)ccc2O[C@H]1CN(C)C(=O)Nc1ccc2c(c1)OCO2 | 0 | . | -1 | 0 | 30 | .
CCCN(C)C[C@H]1OCc2cnnn2CCCC(=O)N([C@@H](C)CO)C[C@H]1C | 0 | . | 3 | 0 | -1 | -10
Cc1ncc(CN2CCCC(C(=O)Nc3ccc(-c4cscn4)cc3)C2)cn1 (stereo not given) | 0 | 1 | -1 | 0 | -8 | -5
O=C(Nc1ccccc1C(=O)NCCCn1ccnc1)c1ccccc1 | 0 | 4 | 1 | -43 | 1 | .
CNC(=S)NNC(=O)c1noc(C)c1C(=O)N1CCN(C(c2ccccc2)c2ccccc2)CC1 | 44* | 0 | -1 | -8 | 6 | 9
COC(=O)[C@]1(C)N[C@H](CN(C)C(=O)c2ccc(C(C)(C)C)cc2)[C@@H]2C(=O)N(Cc3ccccc3)C(=O)[C@@H]21 | 43* | -4 | 3 | 2 | 5 | -4
CCC(C)(C)c1ccc(OCCCC[n+]2ccccc2)c(C(C)(C)CC)c1 | 0 | 23 | -7 | 30* | 2 | .
COc1ccccc1N1CCN(/N=C\c2sccc2C)CC1 | 0 | -4 | -2 | 30* | 17 | -1
CCc1nc2ccc(C(=O)Nc3cc(-c4ccccc4)ccc3OC)cn2c1N(CCN(C)C)CC1CC1 | 0 | 6 | -6 | 30* | . | -17
CN(CCc1cnn(C)c1)C(=O)CCc1nnc(CCCc2ccccc2)o1 | 43* | -3 | -2 | -1 | -8 | 6
